Activity calls are given as the source filed them. No cut-off for these calls is given here.
Tests used:
K562 [1] = assay: Antitumor activity against CM-Dil-labeled human K562 cells xenografted in wild-type zebrafish embryos assessed as tumor growth inhibition at 10 ug/ml measured after 48 hrs by confocal microscopic analysis; assay type: functional, cell-based
Procedure, shortened: (§1)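 K562 cells labelled with CM-Dil, suspended in FBS-free medium at (1 × 107)/mL and microinjected into wild-type zebrafish embryos kept at 28 °C in embryonic medium. After 4 h, embryos with the same injection spot were pooled at 15−20 per well and exposed to compound; Taxol served as positive control. At 48 h, confocal imaging gave fluorescent area (migration) and fluorescence intensity (cell number); n = 15.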

K562 [2] = assay: Antitumor activity against CM-Dil-labeled human K562 cells xenografted in wild-type zebrafish embryos assessed as reduction in cell migration at 10 ug/ml measured after 48 hrs by confocal microscopic analysis; assay type: functional, cell-based; procedure, shortened: as §1
K562 [3] = assay: Induction of ROS generation in human K562 cells at 1 uM after 48 hrs by DCFH-DA probe based flow cytometric analysis relative to control; assay type: functional
Procedure, shortened: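 K562 seeded at 4 × 10^5 cells/well, 12 h, then treated 48 h. Washed cells loaded with DCFH-DA in FBS-free medium at 37 °C for 30 min, rinsed, read by flow cytometry. ROSup was the positive control; mean ± SD, n = 3.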

K562 [4] = assay: Induction of apoptosis in human K562 cells assessed as late apoptotic cells at 3 uM after 48 hrs by Annexin V-FITC/propidium iodide-staining based flow cytometric analysis (reference value: 2.25 to 2.67%); assay type: functional
Procedure, shortened: (§2)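 K562 seeded at 4 × 10^5 cells/well, 12 h, then exposed 48 h. Cells washed in ice-cold PBS, suspended in binding buffer, stained with annexin V-FITC and PI for 15 min at room temperature in the dark, and read by flow cytometry within 1 h. Cells counted as early/late apoptotic as % of total; n = 3.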

K562 [5] = assay: Induction of apoptosis in human K562 cells assessed as increase in cytosolic cytochrome c level up to 6 uM after 48 hrs by Western blot analysis; assay type: functional, cell-based
Procedure, shortened: (§3)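 K562 treated 48 h, then lysed on ice for 30 min; cytosolic and mitochondrial fractions isolated by kit where needed, protein measured by BCA. 60 μg/lane run on SDS-PAGE, transferred to PVDF, blocked in 5% milk/TBST for 4 h. Probed for cytochrome c, caspase-9, caspase-3 (total/cleaved), PARP; alkaline phosphatase secondary.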

K562 [6] = assay: Induction of mitochondrial membrane depolarization in human K562 cells assessed as cells with intact mitochondrial membrane potential at 6 uM after 48 hrs by JC-1 staining based flow cytometric analysis (reference value: 97.63 to 97.67%); assay type: functional
K562 [7] = assay: Cytotoxicity against human K562 cells assessed as cell growth inhibition after 48 hrs by MTT assay; assay type: functional, cell-based; conditions: K562, 48 h
Procedure, shortened: (§4)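 Suspension cells seeded at 5000/well (HL-60 in IMDM, K562 in RPMI, both with 10% FBS) and treated. MTT then added for 4 h at 37 °C; plates centrifuged at 3000 rpm for 30 min, medium removed, DMSO added, OD570 read. IC50 taken as concentration giving 50% growth inhibition; triplicate.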

K562 [8] = assay: Induction of apoptosis in human K562 cells assessed as decrease in cytochrome c level in mitochondria up to 6 uM after 48 hrs by Western blot analysis; assay type: functional, cell-based; procedure, shortened: as §3
K562 [9] = assay: Induction of mitochondrial membrane depolarization in human K562 cells assessed as cells with mitochondrial membrane potential loss at 6 uM after 48 hrs by JC-1 staining based flow cytometric analysis (reference value: 1.89 to 2.23%); assay type: functional
K562 [10] = assay: Induction of apoptosis in human K562 cells assessed as early apoptotic cells at 3 uM after 48 hrs by Annexin V-FITC/propidium iodide-staining based flow cytometric analysis (reference value: 0.92 to 1.45%); assay type: functional; procedure, shortened: as §2
K562 [11] = assay: Induction of apoptosis in human K562 cells assessed as early apoptotic cells at 2 uM after 48 hrs by Annexin V-FITC/propidium iodide-staining based flow cytometric analysis (reference value: 0.92 to 1.45%); assay type: functional; procedure, shortened: as §2
K562 [12] = assay: Induction of apoptosis in human K562 cells assessed as necrotic cells at 1 uM after 48 hrs by Annexin V-FITC/propidium iodide-staining based flow cytometric analysis (reference value: 0.13 to 0.27%); assay type: functional; procedure, shortened: as §2
HepG2 = assay: Cytotoxicity against human HepG2 cells assessed as cell growth inhibition after 48 hrs by MTT assay; assay type: functional, cell-based; conditions: HepG2, 48 h
Procedure, shortened: (§5)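 Adherent cells seeded at 5000/well, left 16−24 h, then exposed 48 h at 37 °C, 5% CO2 in RPMI with 10% FBS. Medium refreshed, MTT added for 4 h at 37 °C, medium removed, formazan dissolved in DMSO, OD570 read. IC50 taken as concentration inhibiting growth by 50%; triplicate.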

K562 [13] = assay: Induction of apoptosis in human K562 cells assessed as late apoptotic cells at 1 uM after 48 hrs by Annexin V-FITC/propidium iodide-staining based flow cytometric analysis (reference value: 2.25 to 2.67%); assay type: functional; procedure, shortened: as §2
K562 [14] = assay: Induction of apoptosis in human K562 cells after 48 hrs by Annexin V-FITC/propidium iodide-staining based flow cytometric analysis; assay type: functional, cell-based; procedure, shortened: as §2
K562 [15] = assay: Induction of apoptosis in human K562 cells assessed as early apoptotic cells at 1 uM after 48 hrs by Annexin V-FITC/propidium iodide-staining based flow cytometric analysis (reference value: 0.92 to 1.45%); assay type: functional; procedure, shortened: as §2
K562 [16] = assay: Induction of apoptosis in human K562 cells assessed as late apoptotic cells at 2 uM after 48 hrs by Annexin V-FITC/propidium iodide-staining based flow cytometric analysis (reference value: 2.25 to 2.67%); assay type: functional; procedure, shortened: as §2
K562 [17] = assay: Induction of apoptosis in human K562 cells assessed as viable cells at 1 uM after 48 hrs by Annexin V-FITC/propidium iodide-staining based flow cytometric analysis (reference value: 95.75 to 96.56%); assay type: functional; conditions: K562, 48 h, read-out: Activity; procedure, shortened: as §2
K562 [18] = assay: Decrease in mitochondrial membrane potential in human K562 cells at 1 to 2 uM after 48 hrs by JC-1 staining based fluorescence microscopic analysis; assay type: functional, cell-based
Procedure, shortened: (§6)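 K562 seeded at 4 × 10^5 cells/well, after 12 h treated 48 h. Cells washed in ice-cold PBS, loaded with JC-1 ([…]) at 37 °C for 15 min, rinsed, and analysed by flow cytometry (% cells with red aggregates) and fluorescence microscopy (red aggregates vs green monomers).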

K562 [19] = assay: Induction of apoptosis in human K562 cells assessed as upregulation of cleaved PARP up to 6 uM after 48 hrs by Western blot analysis; assay type: functional, cell-based
K562 [20] = assay: Induction of mitochondrial membrane depolarization in human K562 cells assessed as cells with intact mitochondrial membrane potential at 4 uM after 48 hrs by JC-1 staining based flow cytometric analysis (reference value: 97.63 to 97.67%); assay type: functional
K562 [21] = assay: Induction of mitochondrial membrane depolarization in human K562 cells assessed as cells with mitochondrial membrane potential loss at 4 uM after 48 hrs by JC-1 staining based flow cytometric analysis (reference value: 1.89 to 2.23%); assay type: functional
K562 [22] = assay: Induction of apoptosis in human K562 cells assessed as necrotic cells at 3 uM after 48 hrs by Annexin V-FITC/propidium iodide-staining based flow cytometric analysis (reference value: 0.13 to 0.27%); assay type: functional; procedure, shortened: as §2
K562 [23] = assay: Induction of apoptosis in human K562 cells assessed as viable cells at 3 uM after 48 hrs by Annexin V-FITC/propidium iodide-staining based flow cytometric analysis (reference value: 95.75 to 96.56%); assay type: functional; conditions: K562, 48 h, read-out: Activity; procedure, shortened: as §2
K562 [24] = assay: Decrease in mitochondrial membrane potential in human K562 cells after 48 hrs by JC-1 staining based flow cytometry; assay type: functional, cell-based; procedure, shortened: as §6
K562 [25] = assay: Induction of apoptosis in human K562 cells assessed as viable cells at 2 uM after 48 hrs by Annexin V-FITC/propidium iodide-staining based flow cytometric analysis (reference value: 95.75 to 96.56%); assay type: functional; conditions: K562, 48 h, read-out: Activity; procedure, shortened: as §2
K562 [26] = assay: Induction of apoptosis in human K562 cells assessed as necrotic cells at 2 uM after 48 hrs by Annexin V-FITC/propidium iodide-staining based flow cytometric analysis (reference value: 0.13 to 0.27%); assay type: functional; procedure, shortened: as §2
L02 = assay: Cytotoxicity against human HL-7702 cells assessed as cell growth inhibition after 48 hrs by MTT assay; assay type: cell-based; conditions: L02, 48 h; procedure, shortened: as §5
K562 [27] = assay: Induction of mitochondrial membrane depolarization in human K562 cells assessed as cells with mitochondrial membrane potential loss at 2 uM after 48 hrs by JC-1 staining based flow cytometric analysis (reference value: 1.89 to 2.23%); assay type: functional
HL-60 = assay: Cytotoxicity against human HL60 cells assessed as cell growth inhibition after 48 hrs by MTT assay; assay type: functional, cell-based; conditions: HL-60, 48 h; procedure, shortened: as §4
A549 = assay: Cytotoxicity against human A549 cells assessed as cell growth inhibition after 48 hrs by MTT assay; assay type: functional, cell-based; conditions: A549, 48 h; procedure, shortened: as §5
ECa-109 cell line = assay: Cytotoxicity against human ECA109 cells assessed as cell growth inhibition after 48 hrs by MTT assay; assay type: functional, cell-based; conditions: ECa-109, 48 h; procedure, shortened: as §5
K562 [28] = assay: Induction of mitochondrial membrane depolarization in human K562 cells assessed as cells with intact mitochondrial membrane potential at 2 uM after 48 hrs by JC-1 staining based flow cytometric analysis (reference value: 97.63 to 97.67%); assay type: functional; procedure, shortened: as §6

In the case of `CC(=O)O[C@H]1C(=O)[C@@]2(C)[C@H]([C@H](OC(=O)c3ccccc3)[C@]3(O)C[C@H](OC(=O)[C@H](O)[C@@H](NC(=O)c4ccccc4)c4ccccc4)C(C)=C1C3(C)C)[C@]1(OC(C)=O)CO[C@@H]1C[C@@H]2O`, the TGI (K562 [1]) is reported as “Active” and the Activity (K562 [2]) is reported as “Active”.
For `C=C(C)[C@@H]1CC[C@]2(C(=O)O)CC[C@]3(C)[C@H](CC[C@@H]4[C@@]5(C)CC[C@H](OC(=O)CCCC[P+](c6ccccc6)(c6ccccc6)c6ccccc6)C(C)(C)[C@@H]5CC[C@]43C)[C@@H]12.[Br-]`, the Activity (K562 [3]) was 50%, the Activity (K562 [4]) was 26.46% and the Activity (K562 [5]) was “Active”. The Activity (K562 [6]) was 27.63%, the IC50 (K562 [7]) was 1.24 µM and the Activity (K562 [8]) was “Active”. It also gave an Activity (K562 [9]) of 72.12%, an Activity (K562 [10]) of 11.47% and an Activity (K562 [11]) of 10.78%. For the same molecule, the Activity (K562 [12]) was 0.14%, the IC50 (HepG2) was 1.07 µM and the Activity (K562 [13]) was 9.35%. The Activity (K562 [14]) was “Dose-dependent effect”, the Activity (K562 [15]) was 9.55% and the Activity (K562 [16]) was 16.43%. The viability at 1 µM (K562 [17]) was 81%, the Activity (K562 [18]) was “Active” and the Activity (K562 [19]) was “Active”. For the same molecule, the Activity (K562 [20]) was 41.5%, the Activity (K562 [21]) was 58.36% and the Activity (K562 [22]) was 0.7%. The viability at 3 µM (K562 [23]) was 61.4%, the Activity (K562 [24]) was “Dose-dependent effect” and the viability at 2 µM (K562 [25]) was 72.6%. It also gave an Activity (K562 [26]) of 0.23%, an IC50 (L02) of 4.92 µM and an Activity (K562 [27]) of 24.68%. For the same molecule, the IC50 (HL-60) was 0.32 µM, the IC50 (A549) was 1.26 µM and the IC50 (ECa-109 cell line) was 0.92 µM. For the same molecule, the Activity (K562 [28]) was 75.16%.
For `C=C(C)[C@@H]1CC[C@]2(CO)CC[C@]3(C)[C@H](CC[C@@H]4[C@@]5(C)CC[C@H](O)C(C)(C)[C@@H]5CC[C@]43C)[C@@H]12` [BETULIN], the IC50 (K562 [7]) was 12.9 µM, the IC50 (HepG2) was 10.7 µM and the IC50 (L02) was 26.8 µM. It also gave an IC50 (HL-60) of 30.9 µM, an IC50 (A549) of 18.2 µM and an IC50 (ECa-109 cell line) of 26.6 µM.
`C=C(C)[C@@H]1CC[C@]2(C(=O)O)CC[C@]3(C)[C@H](CC[C@@H]4[C@@]5(C)CC[C@H](O)C(C)(C)[C@@H]5CC[C@]43C)[C@@H]12` [BETULINIC ACID] was tested, and the IC50 (K562 [7]) was 22 µM, the IC50 (HepG2) was 25.3 µM and the IC50 (L02) was 35.1 µM. The IC50 (HL-60) was 18.5 µM, the IC50 (A549) was 17.1 µM and the IC50 (ECa-109 cell line) was 28.1 µM.
`C=C(C)[C@@H]1CC[C@]2(C(=O)OC)CC[C@]3(C)[C@H](CC[C@@H]4[C@@]5(C)CC[C@H](OC(=O)CCCC[P+](c6ccccc6)(c6ccccc6)c6ccccc6)C(C)(C)[C@@H]5CC[C@]43C)[C@@H]12` showed an IC50 (K562 [7]) of 3.58 µM, an IC50 (HepG2) of 4.35 µM and an IC50 (L02) of 6.3 µM. For the same molecule, the IC50 (HL-60) was 3.11 µM, the IC50 (A549) was 4.99 µM and the IC50 (ECa-109 cell line) was 4.75 µM.

Source: ChEMBL document CHEMBL4011654, “Mitochondria-Targeted Lupane Triterpenoid Derivatives and Their Selective Apoptosis-Inducing Anticancer Mechanisms” (J Med Chem, 2017)
